For series [1], the species on record is Homo sapiens. The experiment in a line: Toxicity in methicillin-resistant Staphylococcus aureus-infected human assessed as death. It is filed as organism-based. As to conditions: in vivo. Summed up: (§1)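 Safety population: randomized patients given at least one dose of IV study drug (500 mg every 12 h, 1-h infusion, 7–14 days) or vancomycin 1 g every 12 h, double-blind. Adverse events, including deaths, were recorded during treatment and follow-up. Laboratory values were compared between baseline and end of therapy.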

The species entered for series [2] is Homo sapiens. Put plainly: Toxicity in methicillin-resistant Staphylococcus aureus-infected human with complicated skin and skin structure infection assessed as dysgeusia. As to conditions: in vivo. It is filed as organism-based. In outline:
as §1

In series [3] the test system is Staphylococcus aureus. Put plainly: Antibacterial activity against methicillin-resistant Staphylococcus aureus infected in human with complicated skin and skin structure infection assessed as cure rate at test-of-cure visit. It is filed as functional.
Series [4] is filed under the species Homo sapiens. The experiment in a line: Toxicity in methicillin-resistant Staphylococcus aureus-infected human with complicated skin and skin structure infection assessed as headache. Format: organism-based. As to conditions: in vivo. Summed up:
as §1

The subject of series [5] is Staphylococcus aureus. Put plainly: Antibacterial activity against methicillin-resistant Staphylococcus aureus PVL positive isolate infected in human with complicated skin and skin structure infection assessed as cure rate at test-of-cure visit. It is filed as functional.
Series [6] relates to Staphylococcus aureus. The experiment in a line: Antibacterial activity against methicillin-resistant Staphylococcus aureus. It is filed as functional. Summed up: (§2)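 Duplicate baseline isolates from the infection site were tested centrally for susceptibility on customized TREK broth panels by CLSI methods. Identification was by coagulase and API testing. Staphylococci were typed for mecA and PVL genes by multiplex analysis.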

The subject of series [7] is Staphylococcus aureus. The experiment in a line: Antibacterial activity against methicillin-resistant Staphylococcus aureus clinical isolate. It is filed as functional. In outline:
as §2

Series [8] has as its system Staphylococcus aureus. Put plainly: Antibacterial activity against methicillin-susceptible Staphylococcus aureus infected in human with complicated skin and skin structure infection assessed as cure rate at test-of-cure visit. Format: functional.
The species entered for series [9] is Homo sapiens. The experiment in a line: Toxicity in methicillin-resistant Staphylococcus aureus-infected human with complicated skin and skin structure infection assessed as rash. Format: organism-based. As to conditions: in vivo. Summed up:
as §1

Series [10] is filed under the species Homo sapiens. The experiment in a line: Toxicity in methicillin-resistant Staphylococcus aureus-infected human with complicated skin and skin structure infection assessed as diarrhea. Format: organism-based. To be noted: in vivo. Summed up: as §1
The species named for series [11] is Homo sapiens. Put plainly: Toxicity in methicillin-resistant Staphylococcus aureus-infected human with complicated skin and skin structure infection assessed as constipation. It is filed as organism-based. To be noted: in vivo. In outline:
as §1

For series [12], the species on record is Homo sapiens. The experiment in a line: Toxicity in methicillin-resistant Staphylococcus aureus-infected human with complicated skin and skin structure infection assessed as nausea. Format: organism-based. As to conditions: in vivo. Summed up: as §1
The test system of series [13] is Staphylococcus aureus. The experiment in a line: Antibacterial activity against methicillin-susceptible Staphylococcus aureus. It is filed as functional. Summed up:
as §2

The test system of series [14] is Staphylococcus aureus. Put plainly: Antibacterial activity against methicillin-resistant Staphylococcus aureus infected in human with infections extending to fascia or muscle assessed as cure rate at test-of-cure visit. Format: functional, Muscle tissue.
For series [15], the species on record is Homo sapiens. Put plainly: Toxicity in methicillin-resistant Staphylococcus aureus-infected human with complicated skin and skin structure infection assessed as vomiting. Format: organism-based. As to conditions: in vivo. In outline:
as §1

The species named for series [16] is Homo sapiens. Put plainly: Toxicity in methicillin-resistant Staphylococcus aureus-infected human with complicated skin and skin structure infection assessed as dizziness. It is filed as organism-based. As to conditions: in vivo. In outline:
as §1

The test system of series [17] is Staphylococcus aureus. Put plainly: Antibacterial activity against methicillin-resistant Staphylococcus aureus infected in human with complicated skin and skin structure infection assessed as cure rate at test-of-cure visit in presence of C-reactive protein. It is filed as functional.
Series [18] is filed under the species Homo sapiens. Put plainly: Toxicity in methicillin-resistant Staphylococcus aureus-infected human with complicated skin and skin structure infection assessed as pruritus. It is filed as organism-based. To be noted: in vivo. Summed up:
as §1

≈ marks a conversion by molar mass, not a printed value.

A word on the MIC90: it is the lowest concentration that inhibits either 90% of growth or 90% of the strains tested, depending on the study. As usually defined, the MIC50 is an inhibitory concentration at the 50% level, which refers to growth in some studies and to a panel of isolates in others. With `Nc1nc(/C(=N/O)C(=O)N[C@@H]2C(=O)N3C(C(=O)O)=C(/C=C4\CCN([C@@H]5CCNC5)C4=O)CS[C@H]23)ns1` [CEFTOBIPROLE], the Activity entry is listed as “Non-toxic” in series [1]; 8% in series [2]; 91.8% in [3]; 7% in [4]; 93.1% in [5]; 96% in series [8]. Also, the Activity in series [9] amounted to 2%; in series [10] it was 5%; in series [11], 4%; in series [12], 14%; in series [14], 90.5%; in [15], 7%. Moreover, the Activity in series [16] is 4%; in series [17], 86.9%; in series [18], 3%. Besides, the MIC90 in series [6] was no more than 2 µg/mL; in series [7], 2 µg/mL (≈ 3.74 µM); in series [13], 0.5 µg/mL (≈ 0.935 µM). Besides, the MIC50 in series [7] came to 0.5 µg/mL (≈ 0.935 µM); in series [13], 0.25 µg/mL (≈ 0.468 µM).

As for `CN[C@H](CC(C)C)C(=O)N[C@H]1C(=O)N[C@@H](CC(N)=O)C(=O)N[C@H]2C(=O)N[C@H]3C(=O)N[C@H](C(=O)N[C@H](C(=O)O)c4cc(O)cc(O)c4-c4cc3ccc4O)[C@H](O)c3ccc(c(Cl)c3)Oc3cc2cc(c3O[C@@H]2O[C@H](CO)[C@@H](O)[C@H](O)[C@H]2O[C@H]2C[C@](C)(N)[C@H](O)[C@H](C)O2)Oc2ccc(cc2Cl)[C@H]1O` [VANCOMYCIN], the Activity in series [2] came to 1%; in [3], 90%; in [4], 6%; in series [5], 84.6%; in series [8] it was 96.4%; in series [9] it was 3%. Moreover, the Activity in series [10] amounted to 4%; in series [11], 3%; in series [12], 8%; in [14] it was 85.7%; in series [15] it was 4%; in series [16], 2%. In addition, the Activity in series [17] stood at 87.5%; in series [18], 6%. In addition, the MIC50 in series [7] and in series [13] was 0.5 µg/mL (≈ 0.345 µM) each time. The MIC90 in series [7] and in [13] was 1 µg/mL (≈ 0.69 µM) in each case.
